Compounds with a hit are over-represented: about 0.64% of the library has one in this group of screens.
PMI act: increases human mannose-6-phosphate isomerase activity; P34949; purified human PMI, coupled resazurin fluorescence, 20 min; active compounds read high; 1 = vehicle control, 0 substrate-free wells; activation factor at 20 µM; 190,000 compounds, 0.005% hits; AID 1214;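 active = activation factor of 2 or more at 20 µM, relative to plate controls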
TNAP inh hiacc: TNAP (human) inhibition, high acceptor | 200,000 compounds, 0.03% hits | purified TNAP, CDP-star luminescence, 1 M DEA | P05186 | inhibition, % at 20 µM;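 active = over 50% inhibition of tissue-nonspecific alkaline phosphatase at 20 µM in the single-dose screen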;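 note: plate controls were DMSO wells for no effect and EDTA-quenched wells as full inhibition for full effect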
Target sequence (P05186 whole entry, looked up): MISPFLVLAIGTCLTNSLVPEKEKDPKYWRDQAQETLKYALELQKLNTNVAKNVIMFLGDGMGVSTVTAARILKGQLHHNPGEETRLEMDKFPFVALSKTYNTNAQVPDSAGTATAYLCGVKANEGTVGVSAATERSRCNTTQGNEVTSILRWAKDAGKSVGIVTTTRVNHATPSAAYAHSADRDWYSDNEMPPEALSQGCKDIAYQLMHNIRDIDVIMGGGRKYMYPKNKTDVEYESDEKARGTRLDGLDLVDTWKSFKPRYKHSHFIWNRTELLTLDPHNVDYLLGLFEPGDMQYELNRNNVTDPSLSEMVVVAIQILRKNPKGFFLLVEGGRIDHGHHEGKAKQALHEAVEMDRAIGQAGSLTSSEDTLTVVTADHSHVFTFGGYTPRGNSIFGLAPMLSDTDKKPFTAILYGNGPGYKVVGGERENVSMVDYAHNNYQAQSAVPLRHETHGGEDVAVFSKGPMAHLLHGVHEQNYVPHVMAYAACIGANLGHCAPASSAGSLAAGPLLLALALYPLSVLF
TNAP act hi DEA: activators of human TNAP at high phosphate acceptor concentration; P05186; purified TNAP, CDP-star luminescence, 1 M DEA, 30 min; active compounds read high; 0 = EDTA background, 1 = DMSO-only activity; activation factor at 20 µM; 200,000 tested, under 10 active;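 active = activation factor at least 2 at 20 µM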
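Assay system: human TNAP; Input: enzyme diluted 1/800 final; Reagent: CDP-star luminogenic substrate at 100 µM final; Timing: 30 min, room temperature; Signal: luminescence; Evaluation: TNAP activation factor scaled between EDTA and DMSO control wells.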
TNAP inh no acc: blocks human TNAP activity with no phosphate acceptor present | purified TNAP, CDP-star luminescence, 30 min | inhibition, % at 20 µM | 200,000 compounds, 0.26% hits | AID 1012;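 active = tissue-nonspecific alkaline phosphatase inhibition above about 50% at 20 µM in the single-dose screen, limit read from the data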;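 note: 0% = DMSO negative control and 100% = EDTA positive control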
PMI act satM6P: activators of human phosphomannose isomerase at near-saturating mannose 6-phosphate. P34949. coupled PMI enzyme assay, resazurin fluorescence, 20 min; active compounds read high; 1 = untreated enzyme, 0 = substrate-free blank. activation factor at 20 µM. 190,000 compounds, 0.34% hits. AID 1216;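 active = activation factor of 2 or more at 20 µM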
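Material: human phosphomannose isomerase with PGI, G6PDH, diaphorase coupling enzymes; amount: PMI at 15 ng/mL final; also added: Mannose-6-phosphate 1.0 mM (near-saturating) plus 0.22 mM NADP+; incubation: enzyme reaction with compound 20 min at room temperature; signal: resorufin fluorescence (Ex 544/Em 590 nm) from resazurin via diaphorase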
Numbers without * were called inactive.

SMILES	PMI act	TNAP inh hiacc	TNAP act hi DEA	TNAP inh no acc	PMI act satM6P
CCOC(=O)c1cc2c(=O)n3ccccc3nc2n(CCCOC)c1=NC(=O)c1cccnc1	1.7	-6	1.1	-13	2*
Cc1ccc(N2NC(C)(c3cccs3)NC2=S)cc1 (configuration not stated)	1.6	0	1	8	2.7*
Nc1c(C(=O)O)sc2nc(-c3ccccc3)c3c(c12)CCCC3	1.5	3	1	2	2.2*
ON1C(c2ccc(Cl)cc2Cl)N(O)[C@H]2CCCC[C@H]21 (some centres not stated)	1.3	-5	1.1	4	1.1
CCN=C(NC#N)SCc1c(F)cccc1Cl	1	-3	1	-5	1
Cc1ccc(S(=O)(=O)NNc2ccccc2)c(C)c1	1.7	-1	1	4	2.7*
CCOc1ccc(-n2c(C)cc(/C=C3/C(=N)N4C(=NC3=O)SN=C4S(C)(=O)=O)c2C)cc1	1.6	0	1	-6	2.1*
COC(=O)c1ccc(CNC(=O)COC(=O)Cc2ccsc2)cc1	0.9	-7	1.1	-11	1
CS/C(N)=N/N=C/c1ccc([N+](=O)[O-])cc1	1.6	6	0.9	15	2.5*
Cc1ccc(N(CC(=O)NC(C)(C)C)C(=O)CNC(=O)c2cccs2)cc1C	1	-6	1.1	-13	1
c1ccc(Cn2nnnc2C(c2ccccc2)N2CCN(c3nc4ccccc4s3)CC2)cc1 (configuration not stated)	0.9	-8	1.1	-13	0.9
Cc1ccc(NC(=O)C(=O)NCCOc2ccccc2Cl)cc1	1	-1	1	-19	1
O=C(NNc1cccc(Cl)n1)c1cccnc1Cl	1.1	0	1	-41	1
O=C(O)CCCCCN=Cc1c(O)c2ccccc2oc1=O	0.9	2	1	-9	0.9
CCOc1ccc(-n2cc(-c3ccc(OC)c(OC)c3)[nH]c2=S)cc1	1.1	-1	1	62*	1.1
Cc1ccc2c(CN3CCCc4ccccc43)cc(=O)oc2c1C	1.8	-3	1	-6	2.3*
O=c1/c(=C/c2ccco2)sc2nc(-c3ccccc3Br)nn12	1	-6	1.1	58*	1.2
CCN(C(=O)COC(=O)c1ccc2c(=O)n3c(nc2c1)CCC3)C1CCS(=O)(=O)C1 (configuration not stated)	1.1	-2	1	-12	0.9
CCOc1cc(C(c2c(C)[nH][nH]c2=O)c2c(C)[nH][nH]c2=O)ccc1OS(=O)(=O)c1ccc(C)cc1	0.9	52*	0.5	-13	0.9
CCOC(=O)C(=NC1CCS(=O)(=O)C1)NNc1ccc(Br)cc1 (configuration not stated)	1.6	3	1	4	2.4*
Cc1ccc(-c2cc(C(=O)N/N=C/c3ccco3)[nH]n2)cc1	0.9	15	0.9	87*	0.9
COc1ccc(-n2cc(-c3ccccc3)[nH]c2=S)cc1	0.9	-2	1	-16	1
CCOC(=O)c1cc2c(=O)n3ccccc3nc2n(C(C)C)c1=NC(=O)c1ccncc1	1.4	-6	1.1	-10	2.2*
Cc1ccc(C)c(N2CCN(C(c3ccncc3)c3nnnn3Cc3ccccc3)CC2)c1 (configuration not stated)	1	-10	1.1	-14	2.2*
COc1ccc(-c2cc(C(=O)NN)[nH]n2)cc1OC	1	4	1	30	1
Cc1ccccc1N/C(=C(/C(Cl)=C(Cl)Cl)[N+](=O)[O-])n1nnc2ccccc21	1.6	0	1	-3	2.2*
Nn1c(-c2ccccc2Cl)nnc1-c1ccccc1Cl	1.7	-1	1	3	2.2*
O=C(N/N=C/c1ccco1)c1cc(-c2cccc3ccccc23)n[nH]1	0.9	4	1	27	1
COc1ccc(NC(=O)CSc2nc3ncccc3[nH]2)cc1OC	1	-4	1	49	1
CCOC(=O)/C=C(/C)N1N=C(c2ccc(OC)cc2)CC1c1cccc([N+](=O)[O-])c1 (configuration not stated)	1.6	0	1	-19	2.3*

Assay outcomes (PubChem)
